The text below walks through data of ChEMBL document CHEMBL5034051, “Proteome-wide Identification of Off-Targets of a Potent EGFRL858R/T790M Mutant Inhibitor” (ACS Med Chem Lett, 2022).

In general, IC50 refers to the midpoint of a concentration-inhibition curve.

Active and inactive are the calls of the source. The calls are words filed in the database; no cut-off is given here.

In series [1] the target is Epidermal growth factor receptor (Homo sapiens, UniProt P00533, T790M). Description: Inhibition of EGFR T790M mutant (unknown origin) using Poly (Glu, Tyr)4:1 as substrate by spectrophotometry.
Chain of Epidermal growth factor receptor (P00533 25-1210 T790M limits assumed): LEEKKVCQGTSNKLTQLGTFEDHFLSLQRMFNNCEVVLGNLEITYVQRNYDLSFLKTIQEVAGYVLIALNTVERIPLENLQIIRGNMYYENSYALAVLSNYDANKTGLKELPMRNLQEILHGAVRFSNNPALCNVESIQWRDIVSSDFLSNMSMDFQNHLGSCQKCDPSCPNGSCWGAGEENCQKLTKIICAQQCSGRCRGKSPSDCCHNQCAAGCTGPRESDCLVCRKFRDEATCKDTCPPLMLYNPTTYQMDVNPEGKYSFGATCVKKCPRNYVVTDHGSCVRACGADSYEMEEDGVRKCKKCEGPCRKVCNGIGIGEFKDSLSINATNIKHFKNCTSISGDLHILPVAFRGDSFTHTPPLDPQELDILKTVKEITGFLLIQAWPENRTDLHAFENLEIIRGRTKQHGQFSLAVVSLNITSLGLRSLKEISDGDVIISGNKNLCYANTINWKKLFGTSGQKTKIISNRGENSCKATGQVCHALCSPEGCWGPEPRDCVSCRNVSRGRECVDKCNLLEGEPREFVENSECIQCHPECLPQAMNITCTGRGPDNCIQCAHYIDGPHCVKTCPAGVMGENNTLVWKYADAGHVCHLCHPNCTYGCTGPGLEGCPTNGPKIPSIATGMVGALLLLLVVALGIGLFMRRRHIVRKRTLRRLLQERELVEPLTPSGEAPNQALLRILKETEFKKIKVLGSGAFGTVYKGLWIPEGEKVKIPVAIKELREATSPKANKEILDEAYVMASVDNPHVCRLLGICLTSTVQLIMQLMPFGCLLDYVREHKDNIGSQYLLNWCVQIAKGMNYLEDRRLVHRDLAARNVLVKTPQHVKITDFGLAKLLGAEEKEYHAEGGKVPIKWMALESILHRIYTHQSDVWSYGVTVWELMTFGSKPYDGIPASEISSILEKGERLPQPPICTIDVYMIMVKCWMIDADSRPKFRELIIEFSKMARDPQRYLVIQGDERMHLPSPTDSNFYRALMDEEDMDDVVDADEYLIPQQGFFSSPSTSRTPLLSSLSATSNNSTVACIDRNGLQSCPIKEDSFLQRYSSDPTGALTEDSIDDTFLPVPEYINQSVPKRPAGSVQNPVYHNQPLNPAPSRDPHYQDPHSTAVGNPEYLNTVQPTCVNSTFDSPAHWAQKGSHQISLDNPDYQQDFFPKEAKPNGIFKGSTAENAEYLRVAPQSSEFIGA
For series [2], the system named is NCI-H1975. Description: Antiproliferative activity against human NCI-H1975 cells harboring EGFR T790M mutant assessed as reduction in cell viability measured after 72 hrs by CCK8 assay. Type of series: functional, cell-based. The note with it: NCI-H1975, 72 h. An outline of the steps:
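H1975 NSCLC cells, which carry EGFR T790M, were used in a cell-based CCK8 antiproliferation assay. IC50 values were reported.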
On the technique in general: Formazan colour is commonly taken as a measure of viable cells.

The nature of series [3]: Drug uptake in cytosol of human NCI-H1975 cells assessed as fluorescence signal at 5 uM incubated for 1 hrs by fluorescence microscopy. Type of series: ADME, subcellular. An outline of the steps: (§1)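 Live H1975 cells were incubated for 1 h with the 5 μM alkyne probe, with or without parent inhibitor, against DMSO controls. Cells were then fixed, permeabilized, clicked with TAMRA-azide and imaged by fluorescence microscopy, with excitation at 550 nm for the probe channel.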

Series [4] in a line: Drug uptake in nucleus of human NCI-H1975 cells assessed as fluorescence signal at 5 uM incubated for 1 hrs by fluorescence microscopy. In kind it is ADME, cell-based. Conditions: nci-h1975, 1 h. Summed up: as §1
In series [5] the target is Epidermal growth factor receptor (Homo sapiens) (UniProt P00533). In words: Inhibition of EGFR in human NCI-H1975 cells by pull down/Western blot analysis. In kind it is cell-based. Summed up: (§2)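 H1975 cells were treated with the probe, and the lysate was clicked to a biotin tag and enriched on streptavidin beads. The pulled-down proteins were then detected by Western blot with antibodies to EGFR and NT5DC1.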
Chain of Epidermal growth factor receptor (Homo sapiens) (P00533 whole entry): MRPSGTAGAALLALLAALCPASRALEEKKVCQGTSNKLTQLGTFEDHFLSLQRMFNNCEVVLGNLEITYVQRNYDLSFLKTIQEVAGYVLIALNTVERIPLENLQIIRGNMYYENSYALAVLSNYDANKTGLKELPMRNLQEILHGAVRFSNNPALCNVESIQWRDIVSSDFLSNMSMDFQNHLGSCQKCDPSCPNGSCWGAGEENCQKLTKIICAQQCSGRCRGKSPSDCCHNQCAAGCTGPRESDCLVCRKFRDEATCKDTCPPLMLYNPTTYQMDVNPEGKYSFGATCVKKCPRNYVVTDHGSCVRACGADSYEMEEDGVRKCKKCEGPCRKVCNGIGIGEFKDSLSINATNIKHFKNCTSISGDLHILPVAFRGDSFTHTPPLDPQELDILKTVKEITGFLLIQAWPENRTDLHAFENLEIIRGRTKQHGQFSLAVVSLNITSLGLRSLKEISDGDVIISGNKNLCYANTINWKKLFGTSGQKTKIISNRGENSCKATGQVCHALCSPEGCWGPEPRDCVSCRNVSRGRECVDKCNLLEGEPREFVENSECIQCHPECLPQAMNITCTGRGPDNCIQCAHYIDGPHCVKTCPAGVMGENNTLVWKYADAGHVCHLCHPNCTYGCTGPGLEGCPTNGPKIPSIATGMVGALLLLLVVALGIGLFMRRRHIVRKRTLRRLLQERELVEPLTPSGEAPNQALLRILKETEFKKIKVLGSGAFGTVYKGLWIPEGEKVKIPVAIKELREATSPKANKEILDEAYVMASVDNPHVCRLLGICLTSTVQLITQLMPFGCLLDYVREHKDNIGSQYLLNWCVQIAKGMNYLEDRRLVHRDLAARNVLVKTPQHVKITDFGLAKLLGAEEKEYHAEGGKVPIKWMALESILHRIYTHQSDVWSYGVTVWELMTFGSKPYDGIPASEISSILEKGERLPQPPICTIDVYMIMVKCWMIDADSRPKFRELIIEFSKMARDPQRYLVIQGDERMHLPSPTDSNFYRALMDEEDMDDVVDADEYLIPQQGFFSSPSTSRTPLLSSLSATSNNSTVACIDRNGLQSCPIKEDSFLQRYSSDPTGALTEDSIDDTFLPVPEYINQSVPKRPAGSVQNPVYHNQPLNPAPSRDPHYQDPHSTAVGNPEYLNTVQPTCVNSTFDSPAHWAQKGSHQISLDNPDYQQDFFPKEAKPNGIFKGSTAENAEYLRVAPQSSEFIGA

Series [6] addresses T1, 5'-nucleotidase domain-containing protein 1 (Homo sapiens) (UniProt Q5TFE4).
T1 sequence (whole entry): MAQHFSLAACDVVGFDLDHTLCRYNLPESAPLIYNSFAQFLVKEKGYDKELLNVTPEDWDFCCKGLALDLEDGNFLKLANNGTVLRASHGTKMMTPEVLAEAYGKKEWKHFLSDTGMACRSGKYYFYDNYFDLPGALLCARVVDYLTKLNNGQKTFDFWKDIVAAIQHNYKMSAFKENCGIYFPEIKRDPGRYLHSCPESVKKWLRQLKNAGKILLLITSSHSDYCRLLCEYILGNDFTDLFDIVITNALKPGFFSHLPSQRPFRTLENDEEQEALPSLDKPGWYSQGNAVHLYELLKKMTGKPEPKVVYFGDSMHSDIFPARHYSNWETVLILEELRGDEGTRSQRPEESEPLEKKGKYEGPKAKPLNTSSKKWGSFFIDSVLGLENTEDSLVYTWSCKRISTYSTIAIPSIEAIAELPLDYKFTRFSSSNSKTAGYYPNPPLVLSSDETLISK
Description: Inhibition of NT5DC1 in human NCI-H1975 cells by pull down/Western blot analysis. In kind it is cell-based. Summed up: as §2
A general note: A western blot detects proteins with antibodies after separation by electrophoresis.

Series [7] addresses T1, 5'-nucleotidase domain-containing protein 1 (Homo sapiens). Description: Thermal stabilization of NT5DC1 in human NCI-H1975 cells assessed as positive shift in melting temperature by CETSA. Type of series: cell-based. An outline of the steps: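 Binding was tested by cellular thermal shift assay in H1975 cells exposed to the compounds. NT5DC1 stabilization was read as a shift in melting temperature.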

Series [8] has as its system NCI-H1975. Description: Antiproliferative activity against NT5DC1 knockdown human NCI-H1975 cells assessed as reduction in cell viability incubated for 48 hrs by CCK8 assay. Type of series: functional, cell-based. An outline of the steps:
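NT5DC1 was knocked down in H1975 cells with siRNA, with scrambled siRNA as the negative control. Knockdown was checked by Western blot. Cells with or without knockdown were exposed to a range of compound concentrations, and viability was read out against DMSO-treated controls.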

Series [9] addresses T1, 5'-nucleotidase domain-containing protein 1 (Homo sapiens). Description: Binding affinity to NT5DC1 in human NCI-H1299 cells at 1 uM by Western blot analysis. Type of series: cell-based. An outline of the steps:
(§3)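 Live cancer cells were labelled in situ with the 1 μM alkyne probe, clicked to TAMRA-azide and resolved by SDS-PAGE with fluorescence scanning. NT5DC1 expression in each line was measured separately by Western blot.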

The target is the same in series [10]. Description: Binding affinity to NT5DC1 in human HeLa cells at 1 uM by Western blot analysis. Type of series: cell-based. Summed up:
as §3

Series [11] shares this target. Description: Binding affinity to NT5DC1 in human Huh-7 cells at 1 uM by Western blot analysis. In kind it is cell-based. An outline of the steps: as §3
Series [12] shares this target. In words: Binding affinity to NT5DC1 in human MCF7 cells at 1 uM by Western blot analysis. Type of series: cell-based. Summed up: as §3
The target is the same in series [13]. Description: Binding affinity to NT5DC1 in human MV4-11 cells at 1 uM by Western blot analysis. Type of series: cell-based. An outline of the steps:
as §3

The target of series [14] is Epidermal growth factor receptor (Homo sapiens) (UniProt P00533). In words: Binding affinity to EGFR in human NCI-H1975 cells at 5 uM by pull down/LC-MS/MS analysis. Type of series: cell-based. Summed up: (§4)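 Live H1975 cells were incubated for 1 h with the 5 μM alkyne probe, with or without 5× parent inhibitor as competitor. Cells were lysed and clicked by CuAAC to a biotin-TAMRA-azide tag. Proteins were enriched on streptavidin beads, checked by in-gel fluorescence, trypsin-digested and run on LC-MS/MS with label-free quantification. Hits were kept if log2 enrichment (probe/DMSO) was >3, −log10 p was >2 and probe LFQ intensity was >1 × 10^7.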

In series [15] the target is Trifunctional enzyme subunit alpha, mitochondrial (Homo sapiens) (UniProt P40939). Description: Binding affinity to HADHA in human NCI-H1975 cells at 5 uM by pull down/LC-MS/MS analysis. Type of series: cell-based. Summed up: as §4
Chain of Trifunctional enzyme subunit alpha, mitochondrial (Homo sapiens) (P40939 whole entry): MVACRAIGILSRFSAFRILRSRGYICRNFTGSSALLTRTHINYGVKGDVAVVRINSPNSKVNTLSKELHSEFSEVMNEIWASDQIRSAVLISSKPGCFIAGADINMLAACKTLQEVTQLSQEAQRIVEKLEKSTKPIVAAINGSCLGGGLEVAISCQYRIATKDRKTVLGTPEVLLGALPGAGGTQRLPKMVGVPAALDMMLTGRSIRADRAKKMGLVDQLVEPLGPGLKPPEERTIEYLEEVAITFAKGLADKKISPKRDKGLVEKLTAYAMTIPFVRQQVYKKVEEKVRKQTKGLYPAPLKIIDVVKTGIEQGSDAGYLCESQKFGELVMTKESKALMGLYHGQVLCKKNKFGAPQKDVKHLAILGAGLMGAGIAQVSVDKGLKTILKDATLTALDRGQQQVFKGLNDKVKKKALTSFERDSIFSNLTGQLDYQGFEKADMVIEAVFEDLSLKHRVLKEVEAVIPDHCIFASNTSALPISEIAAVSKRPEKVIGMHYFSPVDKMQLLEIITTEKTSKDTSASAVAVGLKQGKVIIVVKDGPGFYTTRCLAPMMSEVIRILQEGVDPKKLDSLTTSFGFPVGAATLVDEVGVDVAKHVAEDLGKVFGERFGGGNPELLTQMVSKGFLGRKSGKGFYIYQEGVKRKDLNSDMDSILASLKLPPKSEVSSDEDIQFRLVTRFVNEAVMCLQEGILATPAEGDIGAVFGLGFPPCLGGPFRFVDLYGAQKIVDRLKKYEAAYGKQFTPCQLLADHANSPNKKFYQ
The target in series [16] is DNA replication licensing factor MCM2 (Homo sapiens) (UniProt P49736). Description: Binding affinity to MCM2 in human NCI-H1975 cells at 5 uM by pull down/LC-MS/MS analysis. In kind it is cell-based. Summed up:
as §4

Series [17] has as its system NCI-H1975. In words: Binding affinity to MAP4 in human NCI-H1975 cells at 5 uM by pull down/LC-MS/MS analysis. In kind it is cell-based. Summed up: as §4
Series [18] relates to NCI-H1975. Description: Binding affinity to RPS19 in human NCI-H1975 cells at 5 uM by pull down/LC-MS/MS analysis. In kind it is cell-based. Summed up:
as §4

The target in series [19] is T1, 5'-nucleotidase domain-containing protein 1 (Homo sapiens). In words: Binding affinity to NT5DC1 in human NCI-H1975 cells at 5 uM by pull down/LC-MS/MS analysis. In kind it is cell-based. An outline of the steps:
as §4

Series [20] addresses Mitochondrial antiviral-signaling protein (Homo sapiens) (UniProt Q7Z434). In words: Binding affinity to MAVS in human NCI-H1975 cells at 5 uM by pull down/LC-MS/MS analysis. Type of series: cell-based. An outline of the steps:
as §4

Series [21] has as its target T1, 5'-nucleotidase domain-containing protein 1 (Homo sapiens). Description: Binding affinity to NT5DC1 in human MDA-MB-453 cells at 1 uM by Western blot analysis.

Chain of Mitochondrial antiviral-signaling protein (Homo sapiens) (Q7Z434 whole entry): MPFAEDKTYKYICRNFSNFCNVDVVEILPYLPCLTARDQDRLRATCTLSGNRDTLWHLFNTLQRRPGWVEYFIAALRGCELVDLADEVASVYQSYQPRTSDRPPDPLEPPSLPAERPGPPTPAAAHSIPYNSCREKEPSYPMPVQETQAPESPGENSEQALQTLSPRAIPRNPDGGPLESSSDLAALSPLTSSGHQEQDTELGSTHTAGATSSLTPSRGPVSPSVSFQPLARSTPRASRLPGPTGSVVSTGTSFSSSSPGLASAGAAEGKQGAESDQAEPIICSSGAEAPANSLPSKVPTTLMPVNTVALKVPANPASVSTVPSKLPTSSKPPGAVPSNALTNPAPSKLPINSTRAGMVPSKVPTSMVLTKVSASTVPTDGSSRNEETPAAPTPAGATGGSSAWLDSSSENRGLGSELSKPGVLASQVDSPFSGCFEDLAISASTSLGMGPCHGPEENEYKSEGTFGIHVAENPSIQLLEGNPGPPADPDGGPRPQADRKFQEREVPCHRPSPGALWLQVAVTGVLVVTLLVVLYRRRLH
Chain of DNA replication licensing factor MCM2 (Homo sapiens) (P49736 whole entry): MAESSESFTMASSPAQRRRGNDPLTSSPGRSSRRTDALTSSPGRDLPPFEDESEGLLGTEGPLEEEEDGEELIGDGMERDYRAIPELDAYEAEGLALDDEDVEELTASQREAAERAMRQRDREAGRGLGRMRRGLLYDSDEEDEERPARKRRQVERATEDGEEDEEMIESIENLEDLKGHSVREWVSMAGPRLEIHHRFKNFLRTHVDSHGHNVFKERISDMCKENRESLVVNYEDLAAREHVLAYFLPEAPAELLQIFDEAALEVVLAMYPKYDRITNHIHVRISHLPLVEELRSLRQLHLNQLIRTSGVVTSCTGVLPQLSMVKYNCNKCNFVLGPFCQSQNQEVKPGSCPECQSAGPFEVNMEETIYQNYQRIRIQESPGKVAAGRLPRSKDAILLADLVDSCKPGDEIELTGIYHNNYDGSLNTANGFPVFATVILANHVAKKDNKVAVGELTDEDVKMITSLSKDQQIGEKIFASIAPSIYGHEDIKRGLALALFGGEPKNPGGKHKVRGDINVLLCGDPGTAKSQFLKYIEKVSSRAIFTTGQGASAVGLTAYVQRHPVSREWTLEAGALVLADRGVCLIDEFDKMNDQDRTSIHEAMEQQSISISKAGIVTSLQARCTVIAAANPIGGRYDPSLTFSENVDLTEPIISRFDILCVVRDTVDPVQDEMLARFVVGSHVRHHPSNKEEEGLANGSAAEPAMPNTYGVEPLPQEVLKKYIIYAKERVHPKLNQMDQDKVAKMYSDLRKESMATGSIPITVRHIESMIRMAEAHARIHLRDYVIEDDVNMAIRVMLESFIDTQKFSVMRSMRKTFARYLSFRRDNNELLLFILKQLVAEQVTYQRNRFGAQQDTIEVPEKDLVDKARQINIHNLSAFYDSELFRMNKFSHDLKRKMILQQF

In the case of `C#CCN1CCN(c2ccc(Nc3ncc4c(C)cc(=O)n(-c5cccc(NC(=O)C=C)c5)c4n3)c(OC)c2)CC1`, the IC50 in series [1] stood at 8.04 nM; with NCI-H1975 [2] it was 820 nM. The Drug uptake entry was “Active” in series [3] and “Not Active” in [4]. In addition, the inhibition result in [5] and in series [6] was “Active” each time. Also, the result (in series [7]; in the series on NCI-H1975 [8]; in [9]; in series [10]; in series [11]; in [12]) was Active. Moreover, the result (in series [13]; in series [14]; in [15]; in [16]; in the series with NCI-H1975 [17]; in the series on NCI-H1975 [18]) was Active. The result in series [19], in [20] and in series [21] was Active.

For the compound `CN(C)C/C=C/C(=O)Nc1cc2c(Nc3ccc(F)c(Cl)c3)ncnc2cc1O[C@H]1CCOC1` [AFATINIB], in the series on NCI-H1975 [2], the IC50 came out at 370 nM.

Consider `C=CC(=O)Nc1cc(Nc2nccc(-c3cn(C)c4ccccc34)n2)c(OC)cc1N(C)CCN(C)C` [OSIMERTINIB], for which the IC50 in the series with NCI-H1975 [2] worked out at […].

With `C=CC(=O)Nc1cccc(-n2c(=O)cc(C)c3cnc(Nc4ccc(N5CCN(C)CC5)cc4OC)nc32)c1`, the values for the IC50 (in series [1]; with NCI-H1975 [2]) were 5.27 nM and 130 nM, respectively. For the same compound, the outcome (in [7]; with NCI-H1975 [8]) was Active.
